# aSyn 5UTR inh: MLPCN primary screen, SNCA 5' untranslated region; alpha-synuclein 5'UTR reporter, inhibitor activity; inhibition, % (tested at 7.5 µM); actives 0.82% (n = 300,000); in the data active means inhibition above about 60%;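 further: H4 neuroglioblastoma cells stably carrying SNCA 5'UTR luciferase fusion; 0% = DMSO wells and 100% = positive control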
# VIM-2 inhibitor: VIM-2 metallo-beta-lactamase inhibitors, primary screen, biochemical, epi-absorbance readout, Pseudomonas aeruginosa enzyme; purified VIM-2, nitrocefin hydrolysis, epi-absorbance fluorescence; inhibition, % at 5.6 µM; actives 0.89% (n = 290,000);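 active means inhibition above the mean of all tested compounds plus 3 SD, cutoff set per screening run, cut at about 7.5% in these data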;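 further: red hydrolysis product quenches plate fluorescence so inhibitors raise well fluorescence; 0% = enzyme with DMSO and 100% = DMSO without enzyme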
# Jurkat NFkB inh: inhibitors of induced NF-kB luciferase reporter, primary screen, TCR NF-kB activation inhibitor project, cell-based, luminescence, uHTS; inhibition, % at 4 µM; Jurkat, PMA/ionomycin-induced NF-kB luciferase reporter; actives 0.53% (n = 330,000); AID 435003, 2010; in the data active means inhibition above about 50%
# IMP-1 inhibitor: IMP-1 metallo-beta-lactamase inhibitors, primary screen, biochemical, epi-absorbance readout, Pseudomonas aeruginosa enzyme; metallo-beta-lactamase IMP-1 (Pseudomonas aeruginosa); purified IMP-1, nitrocefin hydrolysis, epi-absorbance fluorescence; inhibition, % at 5.6 µM; AID 1556, 2009; actives 0.45% (n = 290,000);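 active means inhibition above the mean plus 3 SD of all compounds in the same screening run, cut at about 4.5% in these data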;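 further: 0% = IMP-1 with DMSO and 100% = DMSO wells lacking enzyme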
#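 System: purified recombinant IMP-1 beta-lactamase. Medium: Zinc- and detergent-supplemented HEPES buffer, pH 7.1. Compound: one 5.6 µM dose […]. Schedule: 15 min preincubation plus 25 min reaction at 25 °C. Technique: Epi-absorbance fluorescence, 480 nm excitation, 530 nm emission.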
# 697 NFkB inh: inhibitors of PMA/ionomycin-induced NF-kB reporter, 697 cells, primary screen, B-cell NF-kB inhibitor project, cell-based, luminescence, uHTS; 697 B-cell NF-kB luciferase reporter, 16 h; AID 435022, 2010; actives 0.33% (n = 330,000); inhibition, % at 4 µM; in the data active means inhibition above about 35%
# Mdm2-MdmX inh: inhibitors of human Mdm2-MdmX association, primary screen, cell-based, luminescence, split luciferase, SaOS-2, uHTS; actives 3% (n = 330,000); Protein Mdm4 (Homo sapiens) + E3 ubiquitin-protein ligase Mdm2 (Homo sapiens), …; SaOS-2 split-luciferase Mdm2/MdmX complementation; inhibition, % at 8 µM; AID 485346, 2010;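 active means inhibition of at least 50% at 8 µM in the primary screen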
# Target sequence (O15151 whole entry, looked up): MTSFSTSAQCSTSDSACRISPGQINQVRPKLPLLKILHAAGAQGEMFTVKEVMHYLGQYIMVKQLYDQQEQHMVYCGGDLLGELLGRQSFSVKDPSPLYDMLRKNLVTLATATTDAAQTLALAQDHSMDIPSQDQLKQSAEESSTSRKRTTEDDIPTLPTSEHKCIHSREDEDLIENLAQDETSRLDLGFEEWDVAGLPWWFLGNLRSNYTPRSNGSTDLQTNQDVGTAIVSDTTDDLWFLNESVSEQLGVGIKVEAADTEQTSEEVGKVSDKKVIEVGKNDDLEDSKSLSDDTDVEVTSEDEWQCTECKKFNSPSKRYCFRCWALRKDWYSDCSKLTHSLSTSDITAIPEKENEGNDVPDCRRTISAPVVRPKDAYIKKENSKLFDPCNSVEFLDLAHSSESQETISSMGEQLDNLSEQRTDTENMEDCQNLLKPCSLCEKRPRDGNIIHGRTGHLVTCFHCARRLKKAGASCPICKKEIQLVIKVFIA
# Target sequence (Q00987 whole entry, looked up): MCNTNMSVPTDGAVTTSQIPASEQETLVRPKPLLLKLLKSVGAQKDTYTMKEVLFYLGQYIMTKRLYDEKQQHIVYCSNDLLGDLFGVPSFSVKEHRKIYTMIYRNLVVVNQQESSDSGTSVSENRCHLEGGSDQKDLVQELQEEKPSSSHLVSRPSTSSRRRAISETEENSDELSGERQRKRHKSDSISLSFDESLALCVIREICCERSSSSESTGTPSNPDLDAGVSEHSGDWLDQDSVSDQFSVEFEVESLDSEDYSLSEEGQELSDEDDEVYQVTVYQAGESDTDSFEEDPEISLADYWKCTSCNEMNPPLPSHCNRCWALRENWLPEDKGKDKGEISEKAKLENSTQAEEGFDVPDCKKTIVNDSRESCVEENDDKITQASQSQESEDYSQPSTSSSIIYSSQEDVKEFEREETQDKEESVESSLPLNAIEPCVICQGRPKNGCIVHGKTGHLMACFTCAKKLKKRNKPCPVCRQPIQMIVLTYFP
# Jurkat NFkB conf: PMA/ionomycin-induced NF-kB reporter inhibitors, Jurkat retest, confirmation, T-cell NF-kB inhibitor project, cell-based, luminescence, single concentration; shares compounds with Jurkat NFkB inh; Jurkat NF-kB luciferase, 16 h; inhibition, % at 4 µM; actives 27% (n = 2,700); AID 435020, 2010;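 active means inhibition reaching about 45% at 4 µM in either replicate, limit read from the data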;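 further: plate controls were PMA/ionomycin stimulated DMSO wells for no effect and unstimulated DMSO wells for full effect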
# 697 NFkB conf: PMA/ionomycin-induced NF-kB reporter inhibitors, 697 retest, confirmation, B-cell NF-kB inhibitor project, cell-based, luminescence, single concentration; inhibition, % at 4 µM; shares compounds with 697 NFkB inh; 697 B-cell NF-kB luciferase, 16 h; AID 449746, 2010; actives 35% (n = 2,000); in the data active means inhibition mostly above about 28%, no sharp cut-off; inactive means mostly below about 22%
# Mdm2 MdmX conf: Mdm2-MdmX complex disruptors, retested hits, confirmation, luminescence, single concentration; Mdm2-MdmX binding, luminescent assay; inhibition, % at 8 µM; AID 489028, 2010; shares compounds with Mdm2-MdmX inh; actives 55% (n = 10,000); in the data active means inhibition above about 40%
# Full FLuc ctr: full-length luciferase signal inhibition, confirmation, counter-screen for Mdm2/MdmX interaction inhibitor project, cell-based, single concentration, SaOS-2 | shares compounds with Mdm2-MdmX inh | actives 77% (n = 6,200) | SaOS-2 full-length luciferase counterscreen, luminescence | inhibition, % at 8 µM;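 active means mean inhibition at 8 µM reaching about 37%, which flags the compound as non-specific, limit read from the data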;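 further: p53-null SaOS-2 cells with luciferase driven by a doxycycline-inducible promoter; compound on cells about two nights before reading with doxycycline added after day one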
# The depositor's hits bear a star; . = no result shown. Rows were chosen to be rich in hits. Some 4.7% of all compounds tested hit in one or more screens of this group.
SMILES,aSyn 5UTR inh,VIM-2 inhibitor,Jurkat NFkB inh,IMP-1 inhibitor,697 NFkB inh,Mdm2-MdmX inh,Jurkat NFkB conf,Mdm2 MdmX conf,Full FLuc ctr,others
C=CCNC(=O)c1ccc2c3n(nc2c1)-c1ccccc1CO3,-8,.,-154,.,-167,-173,-71,.,.,
COc1cc(/C=N/O)ccc1OCc1ccccc1Cl,-113,-4,-157,-2,-103,-170,-76,.,.,
CC(C)CCn1cnc2c(sc3nc4c(cc32)CSC(C)(C)C4)c1=O,-56,0,-208,-1,-359,-12,-65,.,.,697 NFkB conf=-286
CC(C)N=c1cc2n(-c3ccc(Cl)cc3)c3ccccc3nc-2cc1Nc1ccc(Cl)cc1,42,.,73*,.,-24,97*,10,94*,6,
COc1ccc(NC(=O)c2ccccc2NS(=O)(=O)c2ccc(CNC(C)=O)cc2)c(OC)c1,-7,-2,3,-3,-11,30,.,.,.,
Fc1ccc(-c2cn3cc(C(F)(F)F)cc(Cl)c3n2)cc1,-101,-4,-189,-1,-172,-239,-146,.,.,
COC(=O)c1[nH]c2ccc(Br)cc2c1NC(=O)CN1CCN(C2CCCCC2)CC1,75*,1,68*,3,-1,99*,46*,99*,51*,
O=C(CSCC(=O)Nc1ccccc1)N/N=C/c1c(O)ccc2ccccc12,76*,1,63*,0,17,79*,37,72*,28,
CCOC(=O)/C=C/S(=O)(=O)c1ccc(NC(C)=O)cc1,-58,-2,53*,-2,20,68*,38,53*,21,
O=C(c1ccc(Br)cc1)c1cc([N+](=O)[O-])ccc1N1CCCCC1,92*,-2,75*,-3,45*,58*,59*,52*,95*,697 NFkB conf=39*
CCCC(=O)NC(c1ccc(N(C)C)cc1)c1ccc2cccnc2c1O (configuration not stated),62,-3,55*,-3,-21,80*,74*,80*,30,
CCn1c2ccccc2c2cc(Nc3cc(C)nc4ncnn34)ccc21,82*,5,65*,-2,-197,83*,49*,72*,109*,
COc1ccc(/C=C/c2cc(-c3ccc(C)cc3)o[n+]2C)cc1,89*,0,61*,-1,93*,74*,52*,96*,51*,697 NFkB conf=41*
CCN(CC(=O)Nc1c(F)cccc1F)C(=O)c1ccc2ncsc2c1,4,.,7,.,9,22,.,.,.,
O=c1[nH]c(Nc2nc3ccccc3o2)nc2c1CCCC2,48,-1,71*,-8,-275,100*,-50,75*,79*,697 NFkB conf=-99
CCc1cc(-c2ccc3c(c2)COc2c4ccccc4nn2-3)on1,10,.,-165,.,-100,-73,-57,.,.,
COc1ccc(CCNc2nnc(Sc3nnnn3-c3ccccc3)s2)cc1OC,120*,-3,77*,-3,-130,79*,55*,70*,83*,
COc1cccc(C(=O)Nc2ccc(N3CCN(C(=O)c4cccs4)CC3)cc2)c1,-162,-2,52*,0,-79,61*,14,57*,60*,
